Assay [1] in a line: Inhibition of beta-lactamase VIM2 (unknown origin) expressed in Escherichia coli BL21(DE3) using imipenem as substrate by measuring substrate hydrolysis at 200 uM by spectrophotometric analysis. The procedure, abridged:
(§1)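 Purified enzyme (overproduced in E. coli BL21(DE3), pET-9a; ion-exchange and gel filtration), 1-70 nM final. Reporter substrate 150 μM imipenem, read at 300 nm, 30 °C, 50 mM HEPES pH 7.5. Single-point screen at 100 or 200 μM; Ki from v0/vi vs [I] (0.5–1,000 μM final) assuming competitive inhibition, or Dixon plot. Triplicate.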

Assay [2] in a line: Inhibition of beta-lactamase VIM4 (unknown origin) expressed in Escherichia coli BL21(DE3) using imipenem as substrate by measuring substrate hydrolysis by spectrophotometric analysis. Summed up: as §1
Assay [3] can be described thus: Inhibition of beta-lactamase IMP-1 (unknown origin) expressed in Escherichia coli BL21(DE3) using imipenem as substrate by measuring substrate hydrolysis at 200 uM by spectrophotometric analysis. Summed up:
as §1

Assay [4] in a line: Inhibition of beta-lactamase IMP-1 (unknown origin) expressed in Escherichia coli BL21(DE3) using imipenem as substrate by measuring substrate hydrolysis at 100 uM by spectrophotometric analysis. The procedure, abridged:
as §1

Assay [5] in a line: Inhibition of beta-lactamase L1 (unknown origin) expressed in Escherichia coli BL21(DE3) using nitrocefin as substrate by measuring substrate hydrolysis preincubated for 30 mins by spectrophotometric analysis. Summed up: (§2)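 Enzyme 0.2–0.8 nM in 25 mM HEPES pH 7.5 with 50 μM ZnCl2 final, pre-incubated 30 min at 21 °C with inhibitor (100 μM screen). Nitrocefin 100 μM final, read at 482 nm, 30 °C. Residual activity vs three uninhibited samples; Ki (1–100 μM inhibitor) from Hanes linearization, competitive model. Triplicate.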

Assay [6] in a line: Inhibition of beta-lactamase VIM2 (unknown origin) expressed in Escherichia coli BL21(DE3) using imipenem as substrate by measuring substrate hydrolysis at 100 uM by spectrophotometric analysis. The procedure, abridged: as §1
A short description of assay [7]: Inhibition of beta-lactamase NDM1 (unknown origin) expressed in Escherichia coli BL21(DE3) using cefotaxime/nitrocefin as substrate by measuring substrate hydrolysis at 200 uM by spectrophotometric analysis.
Assay [8] in a line: Inhibition of beta-lactamase L1 (unknown origin) expressed in Escherichia coli BL21(DE3) using nitrocefin as substrate by measuring substrate hydrolysis at 100 uM preincubated for 30 mins by spectrophotometric analysis. The procedure, abridged: as §2
Assay [9] in a line: Inhibition of beta-lactamase VIM4 (unknown origin) expressed in Escherichia coli BL21(DE3) using imipenem as substrate by measuring substrate hydrolysis at 100 uM by spectrophotometric analysis. Summed up:
as §1

A short description of assay [10]: Inhibition of beta-lactamase L1 (unknown origin) expressed in Escherichia coli BL21(DE3) using nitrocefin as substrate by measuring substrate hydrolysis at 200 uM preincubated for 30 mins by spectrophotometric analysis.
A short description of assay [11]: Inhibition of beta-lactamase NDM1 (unknown origin) expressed in Escherichia coli BL21(DE3) using cefotaxime/nitrocefin as substrate by measuring substrate hydrolysis at 100 uM by spectrophotometric analysis.
A short description of assay [12]: Inhibition of beta-lactamase CphA (unknown origin) expressed in Escherichia coli BL21(DE3) using imipenem as substrate by measuring substrate hydrolysis by spectrophotometric analysis. Summed up: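 Enzyme 0.2–0.8 nM in 15 mM cacodylate pH 6.5, no added zinc, pre-incubated 30 min at 21 °C with inhibitor (100 μM screen). Imipenem substrate added from 10 mM stock; hydrolysis at 300 nm, 30 °C. Residual activity vs three uninhibited samples; Ki (1–100 μM inhibitor) by Hanes linearization, competitive model. Triplicate.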

The inhibition is the share of the control response that was lost under treatment. For orientation: Ki means the equilibrium dissociation constant of an inhibitor or competing ligand from its target.

Activity calls are given as the source filed them. The rule behind the calls is not given here.

For `O=C(O)c1ccccc1/C=N/n1c(-c2ccc3ccccc3c2O)n[nH]c1=S`, the inhibition entry in [1], in [3], in assay [4] and in assay [6] was “inactive” each time. The inhibition constant Ki in assay [2] stood at 2 µM; in assay [5], 0.5 µM. Also, the inhibition in assay [7] was 60%.

In the case of `Oc1ccc(/C=N/n2c(-c3cccc(-c4ccccc4)c3)n[nH]c2=S)c(O)c1`, the inhibition entry in assay [8], in assay [3], in [4] and in assay [10] was “inactive” each time. Also, the values for the inhibition in assay [9], in [6] and in [11] were 65%, 45% and 65%, respectively.

With `O=C(O)c1ccccc1/C=N/n1c(-c2cccc(Br)c2)n[nH]c1=S`, the inhibition constant (Ki) in [2] turned out to be 2 µM; in assay [5], 3 µM. Further, the inhibition result in assay [3], in assay [4], in assay [7] and in assay [11] was “inactive” each time. Also, the inhibition in assay [6] worked out at 35%.

For the compound `Oc1ccc(/C=N/n2c(-c3cc(O)ccc3O)n[nH]c2=S)c(O)c1`, the inhibition entry in assay [1], in assay [6], in assay [7] and in [11] was “inactive” in each case. The Ki in assay [2] worked out at 3 µM; in assay [5], 15 µM; in assay [12], 5 µM. Besides, in assay [4], the inhibition turned out to be 50%.

As to `O=C(O)c1ccccc1/C=N/n1c(-c2ccccc2-c2ccccc2)n[nH]c1=S`, the inhibition entry in [1], in assay [8], in assay [3], in assay [4], in assay [10] and in assay [6] was “inactive” in each case. In addition, the inhibition came out at 49% in assay [9] and 32% in assay [11].

`O=C(O)c1cccc(-c2cccc(/C=N/n3c(-c4ccc5ccccc5c4)n[nH]c3=S)c2)c1` returned a Ki in assay [2] of 2.8 µM. The inhibition in [8] came to 45%; in assay [6], 30%; in [7] it was 50%. The inhibition result in [3] and in assay [4] was “inactive” in each case.

As for `Cc1ccccc1-c1n[nH]c(=S)n1/N=C/c1cc(O)ccc1[N+](=O)[O-]`, the inhibition result in [1], in assay [6], in assay [7] and in assay [11] was “inactive” each time. In addition, the inhibition in [4] was determined as 47%; in assay [9] it was 32%. The inhibition constant (Ki) in assay [5] amounted to 16 µM; in assay [12], 9 µM.

On to `Oc1ccc(/C=N/n2c(Cc3ccc4ccccc4c3)n[nH]c2=S)c(O)c1`, for which the inhibition entry in [1], in assay [8], in assay [10], in assay [6], in assay [7] and in assay [11] was “inactive” each time. The inhibition in assay [4] was determined as 64%; in [9] it was 30%.

On to `S=c1[nH]nc(-c2ccccc2-c2ccccc2)n1/N=C/c1ccc(OCc2ccccc2)cc1`, for which the inhibition entry in assay [1], in [8], in assay [3], in assay [4], in [10] and in assay [6] was “inactive” throughout. The same compound showed an inhibition in assay [11] of 45%.

Regarding `O=C(O)c1ccccc1/C=N/n1c(-c2cccc(F)c2)n[nH]c1=S`, the inhibition result in assay [1], in assay [3], in [4] and in assay [6] was “inactive” each time. Further, the values for the inhibition in assay [8] and in assay [9] were 40% and 51%, respectively.

These data come from ChEMBL document CHEMBL4706580, “4-Amino-1,2,4-triazole-3-thione-derived Schiff bases as metallo-β-lactamase inhibitors” (Eur J Med Chem, 2020).
